Measured values collected from several papers.
Compare with care: the assays were run in different laboratories.
Target: Adenosine receptor A3 (ADORA3, Homo sapiens, UniProt P0DMS8)
Residues used in one study (P0DMS8 1-318): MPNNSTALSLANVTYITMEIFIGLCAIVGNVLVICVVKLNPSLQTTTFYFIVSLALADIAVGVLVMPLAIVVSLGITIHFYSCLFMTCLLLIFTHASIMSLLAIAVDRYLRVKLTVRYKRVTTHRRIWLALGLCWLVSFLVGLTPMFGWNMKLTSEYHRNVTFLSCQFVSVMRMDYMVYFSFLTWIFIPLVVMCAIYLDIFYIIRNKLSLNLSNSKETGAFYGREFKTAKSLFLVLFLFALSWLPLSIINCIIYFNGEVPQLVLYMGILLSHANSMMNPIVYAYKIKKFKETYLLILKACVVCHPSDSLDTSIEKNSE

The Emax of `CCNC(=O)[C@H]1O[C@@H](n2cnc3c(N)ncnc32)[C@H](O)[C@@H]1O` is reported as 99.5% (β-arrestin recruitment; agonist; HEK-293T).
`CC(C)Cn1cnc2c(N)nc3ccccc3c21` has an inhibition of 16% (ligand displacement; radioligand; 10 µM).
The inhibition of `O=C(Nc1cccnn1)N1CCN([C@@H]2CCOc3cc(C(F)(F)F)ccc32)CC1` is reported as 25% (ligand displacement; 20 µM).
The remaining binding of `CCN(CC)CCCC[C@H](NC(=O)[C@H](CC(C)C)NC(=O)[C@H](C)NC(=O)[C@H](Cc1ccccc1)NC(=O)c1ccc(C(C)(C)C)cc1)C(=O)N[C@@H](CO)C(=O)OC` is reported as 96.9% (ligand displacement; radioligand; 10 µM).
With `C[C@H](C(=O)N[C@H]1COc2ccccc2[C@@H]1S(C)(=O)=O)c1ccc(F)cc1` the inhibition was 11% (cell-free assay; 10 µM).
With `CCCCSC[C@@]12C[C@@H]1[C@@H](n1cnc3c(NC(C4CCCC4)C4CCCC4)nc(Cl)nc31)[C@H](O)[C@@H]2O` the inhibition was 33% (ligand displacement; radioligand; 10 µM).
The inhibition of `c1ccc(C(NCCNC(c2ccccc2)c2ccccc2)c2ccccc2)cc1` is reported as 70% (cell-free assay; 10 µM).
With `COCCN(CCOC)C(=O)[C@@]12C[C@@H]1[C@@H](n1cnc3c(N)nc(Cl)nc31)[C@H](O)[C@@H]2O` the inhibition was 51% (ligand displacement; radioligand; 10 µM).
The inhibition of `COCc1c(-c2cc3cc(C)cc(OC)c3s2)c2c(N)ncnn2c1CN1CCNC(=O)C1` is reported as 39% (ligand displacement; radioligand; 10 µM).
`CC(C)N1CCC[C@H]1CNC(=O)c1cn(C2CCCC2)c(=O)c2c1c1ccccc1n2C` gave an inhibition of 14% (ligand displacement; radioligand; 10 µM).
With `COc1ccc(S(=O)(=O)N2CCCCC2)cc1C` the inhibition was less than 30% (ligand displacement; radioligand; 10 µM).
With `CN(CCN1CCC(OC(=O)Nc2ccccc2-c2ccccc2)CC1)C(=O)c1ccc(CN2CCC(C(N)=O)CC2)cc1` the inhibition was -12% (ligand displacement; radioligand; 1 µM).
The inhibition of `CCOC(=O)[C@@]12C[C@@H]1[C@@H](n1cnc3c(N[C@H](C4CCC4)C4CC4)nc(I)nc31)[C@H](O)[C@@H]2O` is reported as 88% (ligand displacement; radioligand; 10 µM).
